From ChEMBL document CHEMBL1154144, “Semisynthesis and antiplasmodial activity of the quinoline alkaloid aurachin E” (J Nat Prod, 2008)
In brackets after ≈: the same amount, converted by molar mass. Activity calls are given as the source filed them. The calls are words filed in the database; no cut-off is given here.

Assays:
[1] = test system: Plasmodium falciparum; assay: Antiplasmodial activity against Plasmodium falciparum W2 after 48 hrs; assay type: functional, organism-based; conditions: W2, 48 h
[2] = test system: Plasmodium falciparum; assay: Antiplasmodial activity against Plasmodium falciparum D6 clone after 48 hrs; assay type: functional, organism-based; conditions: D6, 48 h
[3] = test system: L929; assay: Cytotoxicity against mouse L929 cells after 5 days by MTT assay; assay type: cell-based; conditions: L929, 120 h
Procedure, shortened: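 L929 mouse fibroblasts were exposed to serial compound dilutions, and metabolic activity was read by MTT after 5 days.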

[4] = Inhibition of respiration in bovine heart submitochondrial particles assessed as NADH oxidation; assay type: functional, Bos taurus
[5] = test system: Plasmodium berghei; assay: Antimalarial activity against Plasmodium berghei infected in mice (Mus musculus) at 100 mg/kg; assay type: functional
[6] = test system: Plasmodium berghei; assay: Antimalarial activity against Plasmodium berghei infected in mice (Mus musculus)

| Compound | IC50 [1] | IC50 [2] | IC50 [3] | IC50 [4] | Activity [5] | ED90 [6] |
| --- | --- | --- | --- | --- | --- | --- |
| C[C@@H]1CC[C@H]2[C@@H](C)C(=O)O[C@@H]3O[C@@]4(C)CC[C@@H]1[C@]32OO4 [ARTEMISININ] | 0.00043 µg/mL (≈ 0.00152 µM) | 0.0011 µg/mL (≈ 0.0039 µM) | > 40 µg/mL | > 8.1 µg/mL | – | – |
| CC(C)=CCC/C(C)=C/CCC(C)(O)C1Cc2c(c(C)[n+]([O-])c3ccccc23)O1 (stereo not drawn) [AURACHIN A] | > 12 µg/mL | > 12 µg/mL | 1.4 µg/mL (≈ 3.54 µM) | 0.028 µg/mL (≈ 0.0708 µM) | – | – |
| CC(C)=CCC/C(C)=C/CC/C(C)=C/Cc1c(O)c(C)[n+]([O-])c2ccccc12 [AURACHIN B] | 0.036 µg/mL (≈ 0.0949 µM) | 0.078 µg/mL (≈ 0.206 µM) | 3.2 µg/mL (≈ 8.43 µM) | 0.014 µg/mL (≈ 0.0369 µM) | – | – |
| CC(C)=CCC/C(C)=C/CC/C(C)=C/Cc1c(C)n(O)c2ccccc2c1=O [AURACHIN C] | 0.026 µg/mL (≈ 0.0685 µM) | 0.0009 µg/mL (≈ 0.00237 µM) | 1.8 µg/mL (≈ 4.74 µM) | 0.016 µg/mL (≈ 0.0422 µM) | – | – |
| CC(C)=CCC/C(C)=C/CC/C(C)=C/Cc1c(C)[nH]c2ccccc2c1=O [AURACHIN D] | 0.37 µg/mL (≈ 1.02 µM) | 0.25 µg/mL (≈ 0.688 µM) | 1.3 µg/mL (≈ 3.58 µM) | 0.018 µg/mL (≈ 0.0495 µM) | – | – |
| CC(C)=CCC/C(C)=C/CC/C(C)=C/Cc1c(C)n2c(=O)[nH]c3cccc(c1=O)c32 [AURACHIN E] | 0.013 µg/mL (≈ 0.0321 µM) | 0.0004 µg/mL (≈ 0.000989 µM) | 25 µg/mL (≈ 61.8 µM) | 1.1 µg/mL (≈ 2.72 µM) | inactive | – |
| CCN(CC)CCCC(C)Nc1ccnc2cc(Cl)ccc12 (stereo not drawn) [CHLOROQUINE] | – | – | 14 µg/mL (≈ 43.8 µM) | > 8.1 µg/mL | – | 2.8 mg/kg |
